Laboratory results published in ChEMBL document CHEMBL3997797 (J Med Chem, 2017).

Tests used:
[1] = target: Acetylcholinesterase (Homo sapiens) (UniProt P22303); test: Inhibition of human AChE at 10 uM using acetylthiocholine as substrate by spectrophotometric method relative to control
[2] = target: T1, CES2 (cocaine esterase) (Homo sapiens, UniProt O00748); test: Inhibition of human intestinal CES2 expressed in baculovirus infected sf9 cells at 10 uM using o-nitrophenyl acetate as substrate monitored at 15 secs interval for 5 mins relative to control; details: probe o-nitrophenyl acetate
T1 sequence (O00748 whole entry): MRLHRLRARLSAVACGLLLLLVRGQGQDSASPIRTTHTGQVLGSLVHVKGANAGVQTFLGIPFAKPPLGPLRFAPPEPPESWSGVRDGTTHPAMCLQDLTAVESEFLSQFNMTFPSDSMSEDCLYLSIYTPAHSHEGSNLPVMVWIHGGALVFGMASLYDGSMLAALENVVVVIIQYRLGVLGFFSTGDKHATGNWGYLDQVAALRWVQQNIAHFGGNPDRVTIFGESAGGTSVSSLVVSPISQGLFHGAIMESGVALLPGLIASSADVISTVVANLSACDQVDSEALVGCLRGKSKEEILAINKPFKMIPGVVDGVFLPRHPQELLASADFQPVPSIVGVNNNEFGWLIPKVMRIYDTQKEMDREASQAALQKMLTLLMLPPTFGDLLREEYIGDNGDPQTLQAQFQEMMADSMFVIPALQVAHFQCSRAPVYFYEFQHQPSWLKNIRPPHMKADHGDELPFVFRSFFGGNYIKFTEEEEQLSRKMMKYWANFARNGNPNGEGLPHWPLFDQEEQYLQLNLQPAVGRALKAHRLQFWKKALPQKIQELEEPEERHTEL

[3] = target: T2, CES1 (liver carboxylesterase 1) (Homo sapiens, UniProt P23141); test: Inhibition of human liver CES1 expressed in baculovirus infected sf9 cells at 10 uM using o-nitrophenyl acetate as substrate monitored at 15 secs interval for 5 mins relative to control; details: probe o-nitrophenyl acetate
T2 sequence (P23141 whole entry): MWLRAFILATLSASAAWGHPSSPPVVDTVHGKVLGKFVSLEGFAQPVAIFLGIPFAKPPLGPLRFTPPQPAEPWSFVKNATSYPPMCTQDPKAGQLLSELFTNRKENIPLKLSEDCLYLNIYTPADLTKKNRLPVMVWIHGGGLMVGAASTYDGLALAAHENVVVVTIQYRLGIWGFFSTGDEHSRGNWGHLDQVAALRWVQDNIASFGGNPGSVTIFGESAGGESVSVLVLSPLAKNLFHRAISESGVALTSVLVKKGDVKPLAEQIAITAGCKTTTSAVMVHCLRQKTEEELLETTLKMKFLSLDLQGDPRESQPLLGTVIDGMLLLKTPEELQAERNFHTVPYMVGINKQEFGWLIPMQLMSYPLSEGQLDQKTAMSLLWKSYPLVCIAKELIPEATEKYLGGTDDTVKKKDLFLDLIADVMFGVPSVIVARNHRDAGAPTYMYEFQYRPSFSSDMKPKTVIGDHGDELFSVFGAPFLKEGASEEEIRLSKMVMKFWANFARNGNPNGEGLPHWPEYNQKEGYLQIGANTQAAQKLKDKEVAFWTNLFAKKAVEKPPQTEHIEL
Procedure, shortened: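 Purified secreted hCE1 from Sf9 culture medium, isolated by isoelectric focusing and chromatography. Inhibitor tested at a single concentration of 10 µM against o-NPA hydrolysis. Read-out is percent inhibition.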

[4] = Drug metabolism in DMSO/sodium phosphate buffer assessed as tautomerization at pH 3 to 11 by UV-spectroscopic method; assay type: physicochemical
Procedure, shortened: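 UV absorbance spectra recorded in aqueous 20% DMSO:80% 200 mM sodium phosphate buffer across a range of pH values to follow tautomeric form.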

[5] = target: T2, CES1 (liver carboxylesterase 1); test: Inhibition of human liver CES1 expressed in U373MG cells assessed as oseltamivir carboxylate formation at 5 uM using oseltamivir as substrate preincubated for 30 mins followed by compound washout and subsequent compound/substrate addition measured after 30 mins by UPLC-MS method relative to control; assay type: cell-based; design: scale not given: the % may be the effect or the level left; details: U373MG cells expressing human liver CES1, probe oseltamivir, read-out: Activity
Procedure, shortened: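 U373MG cells expressing hCE1 (1 x 10^5/well) attached overnight. They were pretreated 30 min with 5 µM inhibitor, then media was replaced with fresh media containing 20 µM oseltamivir plus 5 µM inhibitor for 30 min. Media was mixed with an equal volume of acetonitrile and metabolites were quantified by UPLC-MS. Run in duplicate with DMSO control.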

[6] = target: T3, Liver carboxylesterase 1 (Homo sapiens, UniProt P23141); test: Inhibition of human liver CES1 expressed in baculovirus infected sf9 cells using o-nitrophenyl acetate as substrate monitored at 15 secs interval for 5 mins
T3 sequence (P23141 whole entry): T2 sequence (P23141 whole entry)
Procedure, shortened: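 Purified hCE1 secreted from baculovirus-infected Sf9 cells, isolated from serum-free medium by preparative isoelectric focusing and chromatography. o-NPA hydrolysis measured with at least 8 inhibitor concentrations, each point in quadruplicate. Fractional inhibition fitted to a general partial-inhibition model (α 0 to ∞, β 0 to 1). The best model was chosen by r2 and Akaike's information criterion, and Ki was calculated from that model.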

[7] = target: T4, Cocaine esterase (Homo sapiens, UniProt O00748); test: Inhibition of human intestinal CES2 expressed in baculovirus infected sf9 cells using o-nitrophenyl acetate as substrate monitored at 15 secs interval for 5 mins
T4 sequence (O00748 whole entry): T1 sequence (O00748 whole entry)

[8] = target: T3, Liver carboxylesterase 1; test: Inhibition of human liver CES1 expressed in baculovirus infected sf9 cells using oseltamivir as substrate
[9] = target: T1, CES2 (cocaine esterase); test: Inhibition of human intestinal CES2 expressed in U373MG cells assessed as 7-ethyl-10-hydroxycamptothecin formation at 5 uM using irinotecan as substrate preincubated for 1 hr followed by substrate addition measured after 5 mins by HPLC method relative to control; assay type: cell-based; design: scale not given: the % may be the effect or the level left; details: U373MG cells expressing human intestinal CES2, probe irinotecan, read-out: Activity
[10] = organism: Homo sapiens; test: Selectivity ratio of Ki for human intestinal CES2 to Ki for human liver CES1
[11] = test system: U373 MG; test: Growth inhibition of human U373MG cells after 72 hrs; assay type: cell-based, U-373MG ATCC
[12] = test system: U373 MG; test: Cytotoxicity against human U373MG cells assessed as cell viability after 30 mins relative to control; assay type: cell-based; details: u-373mg atcc, 0.5 h

Sequence of Acetylcholinesterase (Homo sapiens) (P22303 whole entry): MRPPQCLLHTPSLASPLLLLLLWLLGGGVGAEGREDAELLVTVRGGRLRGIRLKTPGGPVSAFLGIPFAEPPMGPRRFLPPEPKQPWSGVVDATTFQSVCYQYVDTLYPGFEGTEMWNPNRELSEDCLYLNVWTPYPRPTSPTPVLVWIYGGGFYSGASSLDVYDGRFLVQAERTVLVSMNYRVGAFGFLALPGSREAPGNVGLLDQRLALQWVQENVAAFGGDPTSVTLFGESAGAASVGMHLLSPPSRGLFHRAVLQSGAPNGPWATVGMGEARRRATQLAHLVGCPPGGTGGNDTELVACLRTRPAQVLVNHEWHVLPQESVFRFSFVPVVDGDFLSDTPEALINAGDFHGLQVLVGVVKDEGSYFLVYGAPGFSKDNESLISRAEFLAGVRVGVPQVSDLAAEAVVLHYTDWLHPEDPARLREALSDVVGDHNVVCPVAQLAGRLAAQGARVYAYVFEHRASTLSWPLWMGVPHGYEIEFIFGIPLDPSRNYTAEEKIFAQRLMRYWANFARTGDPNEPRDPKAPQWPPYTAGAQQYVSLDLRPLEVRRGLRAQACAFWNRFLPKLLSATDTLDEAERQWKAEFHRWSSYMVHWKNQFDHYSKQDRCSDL

SMILES	inhibition [1] [%]	inhibition at 5 min, 10 µM [2] [%]	inhibition at 5 min, 10 µM [3] [%]	Drug metabolism [4]	activity at 0.5 h, 5 µM [5] [%]	Ki [6] [nM]	Ki [7] [nM]	Ki [8] [nM]	activity at 5 min, 5 µM [9] [%]	Ratio Ki [10]	IC50 [11] [nM]	Activity [12] [%]
O=C1C=C(Nc2ccccc2)c2ccccc2C1=O	5	12	30	Metabolite_Detected	–	–	–	–	–	–	–	–
O=C1C=C(Nc2ccc(Br)cc2)c2ccccc2C1=O	16	12	26	–	–	–	–	–	–	–	–	–
O=C1C=C(Nc2ccc(Cl)cc2)c2ccccc2C1=O	23	22	33	–	–	–	–	–	–	–	–	–
CC1(C)CCC2=C(O1)c1ccccc1C(=O)C2=O [LAPACHONE]	10	–	–	–	12	1220	–	–	–	–	–	–
O=C1C=C(Oc2ccc(Cl)cc2)c2ccccc2C1=O	31	–	–	–	20	18.9	–	–	–	–	–	–
O=C1C=C(Nc2ccc(F)cc2)c2ccccc2C1=O	21	14	40	–	–	–	–	–	–	–	–	–
O=C1C=C(Oc2ccc(I)cc2)c2ccccc2C1=O	25	–	–	–	–	4.7	–	–	–	–	–	–
Cc1ccc(OC2=CC(=O)C(=O)c3ccccc32)cc1	8	–	–	–	13	4.44	–	–	–	–	–	–
CN(C1=CC(=O)C(=O)c2ccccc21)c1ccc(Br)cc1	12	–	–	–	19	16.1	1840	17.2	89	4 to 11	–	–
O=C1C=C(Oc2ccc(F)cc2)c2ccccc2C1=O	22	–	–	Metabolite_Notdetected	25	45.3	–	–	–	–	–	–
CN(C1=CC(=O)C(=O)c2ccccc21)c1ccc(Cl)cc1	4	30	–	–	5	19.2	–	12.9	91	–	–	–
CN(C1=CC(=O)C(=O)c2ccccc21)c1ccc(F)cc1	1	19	–	Metabolite_Notdetected	1	163	–	37.6	92	–	3900	96
Cc1ccc(N(C)C2=CC(=O)C(=O)c3ccccc32)cc1	3	25	–	–	2	11.1	–	4.9	93	–	4600	100
Cc1ccc(NC2=CC(=O)C(=O)c3ccccc32)cc1	17	15	44	–	–	–	–	–	–	–	–	–
O=C1C=C(Nc2ccc(I)cc2)c2ccccc2C1=O	16	10	41	–	–	–	–	–	–	–	–	–
COc1ccc(N(C)C2=CC(=O)C(=O)c3ccccc32)cc1	1	7	–	–	6	81.6	–	17.7	77	–	–	–
CN(C1=CC(=O)C(=O)c2ccccc21)c1ccccc1	3	33	–	Metabolite_Notdetected	8	90	–	32.1	77	–	12800	99
O=C1C=C(Oc2ccccc2)c2ccccc2C1=O	11	–	–	Metabolite_Notdetected	19	23.8	–	–	–	–	–	–
O=C1C=C(Oc2ccc(Br)cc2)c2ccccc2C1=O	26	–	–	–	47	14.3	–	–	–	–	–	–
CN(C1=CC(=O)C(=O)c2ccccc21)c1ccc(I)cc1	31	83	–	–	–	400 to 408	284	148	–	4 to 11	–	–
COc1ccc(OC2=CC(=O)C(=O)c3ccccc32)cc1	18	–	–	–	14	17.8	–	–	–	–	–	–
COc1ccc(NC2=CC(=O)C(=O)c3ccccc32)cc1	5	12	26	–	–	–	–	–	–	–	–	–
